# Shown are actives, neighbours in structure and some others; about 5.6% of the full set was active somewhere.
# CHOP inhibitor – blocks CHOP induction under ER stress | CHO-K1 CHOP-promoter luciferase, tunicamycin-induced, 15-18 h | inhibition, % at 10 µM | actives 3.8% (n = 220,000);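 active means compounds that reduced the stress-induced luciferase reporter signal by more than about 70% of percent inhibition, limit read from the data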;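 further: 0% = tunicamycin plus vehicle and 100% = wells without tunicamycin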
# CHOP UPR activ – apoptotic UPR (CHOP) activation | CHO-CHOP luciferase reporter, luminescence; percent of tunicamycin response over DMSO baseline | activation, % at 10 µM | actives 0.34% (n = 330,000);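 active means at 10 µM dose, activation of 40% or more, normalized to positive control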;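 further: 100% = tunicamycin at 10 µg/mL and 0% = DMSO alone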
#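 Dosing – one dose, 10 µM in 0.5% DMSO · System – CHO-CHOP cells, stable luciferase reporter of PERK-eIF2a-CHOP signalling · Input – 500 cells/well · Control set – tunicamycin 10 µg/mL final as positive, DMSO-only wells as negative · Timing – 6 h compound treatment, 37 °C · Measure – % activation vs tunicamycin · Technique – luminescence read with Steady-Glo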
# MPTP block – inhibitors of mitochondrial permeability transition pore. actives 1.4% (n = 360,000). isolated mouse mitochondria, Ca2+ swelling absorbance, 30 min. inhibition, % at 10 µM. AID 602449;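 active means inhibition of 50% or more, scaled per plate between neutral and stimulator controls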;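 further: 0% = DMSO wells given calcium and 100% = 1 mM EGTA wells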
# aDG glyco up – alpha-DG glycosylation activation | Pro5-aDG cells, alpha-DG glycosylation AlphaScreen (IIH6); 0% Pro5, 100% B10-LARGE cell signal | activation, % at 10 µM | actives 0.22% (n = 360,000) | AID 624168;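 active means activation of at least 8% versus controls, or a plate z-score of at least 8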;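 further: Pro5 are CHO cells carrying HIG-tagged alpha-DG that lacks glycosylation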
# NR3A LBD binder – modulators (binders) of human NR3A ligand-binding domain; NR3A LBD differential scanning fluorimetry, Tm shift; 0% = protein alone, 100% = glycine-bound protein; Tm shift relative to glycine control, % at 25 µM; actives 2.5% (n = 340,000); AID 1259313;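 active means melting temperature shift of at least 10% of the positive control shift, at one fixed dose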
# XBP1 UPR activ – adaptive UPR (XBP1) activation | AID 463104 | activation, % at 20 µM | CHO-XBP1 luciferase reporter, IRE1-XBP1 UPR activation, luminescence; percent of tunicamycin response, DMSO as zero | actives 0.33% (n = 330,000);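 active means versus positive control, 20 µM dose yields 30% or more activation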;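 further: 100% = tunicamycin at 10 µg/mL and 0% = DMSO only wells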
#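 Assay system: IRE1-XBP1 luciferase reporter CHO line. Input: 1000 cells/well. Buffer or medium: F12 with 10% serum. Doses: 20 µM, 1% DMSO. Times: overnight seeding at 37 °C, 6 h compound treatment at 37 °C. Technique: Steady-Glo luciferase glow luminescence, 10 min after reagent addition.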
# Numbers without * were called inactive; . = no result shown; ! = a repeat was not active.
SMILES,CHOP inhibitor,CHOP UPR activ,MPTP block,aDG glyco up,NR3A LBD binder,XBP1 UPR activ
O=C(NCc1ccc(F)cc1)Nc1ccc(Cl)cc1,8,7,38,1,1,1
COc1ccc([C@H]2CC(=O)C=C(c3cccc(C(C)C)c3)C2)cc1OC,.,3,4,1,0,-1
COCCNC(=O)/C(C#N)=c1\s/c(=C\c2ccccc2OC(F)F)c(=O)n1Cc1ccccc1,95*,1,.,.,.,7
CCOC(=O)C1=CCN(S(=O)(=O)c2ccccc2Br)C1c1cccc(F)c1 (stereo not given),.,.,0,0,.,.
CCN1CCN(C(=O)c2cc(COc3c(C)cccc3C)on2)CC1,.,2,1,0,-1,-2
COc1cccc(NC(=O)CN(C)CC(=O)NCC(=O)Nc2ccc(F)cc2)c1,.,-1,0,0,19*,0
Cc1ccsc1/C=C1\CCc2ccccc2C1=O,77*,-5,0,0,1,-4
CCOc1ccc(NC(=O)CCCc2cc(-c3ccc(OCC)cc3)on2)cc1,83*,-4,4,0,4,-4
COc1ccc(NC(=O)CN(C)C2CCCCC2)c([N+](=O)[O-])c1,43,2,1,1,-2,4
CCCCOc1ccc2ccccc2c1C=O,20,5,-2,0,10*,3
Cc1ccc(C(=O)OCn2ncc(Cl)c(Cl)c2=O)cc1,107*,-11,0,0,-1,-7
NC(=S)N/N=C1/CCSc2ccc3ccccc3c21,75*,-1,-1,1,-2,-1
CCCCNC(=O)Cn1c(=O)oc2cc(S(=O)(=O)N3CC(C)CC(C)C3)ccc21 (stereo not given),94*,-2,2,0,-1,0
COc1ccc(CC(=O)Nc2cc(S(=O)(=O)Nc3ccc(OC)cc3)ccc2OC)cc1,.,-1,1,0,-6,-5
O=[N+]([O-])c1ccc2c(c1)N([O-])C1(CCCCC1)[N+]2=O,95*,.,.,.,-2,.
Cc1ccc(NC(=O)c2nc[nH]c2C(=O)N2CCN(c3ccccc3)CC2)cc1,34,0,1,0,-6,-1
N#Cc1cnc(Nc2ccc(F)cc2)nc1N,15,3,2,0,13*,4
CN(C(=O)c1cccc(NC(=O)Cc2ccc(NC(=O)C3CCN(C(=O)CCc4ccccc4)CC3)cc2)c1)C1CCC1,.,.,1,0,-7,.
Cc1cc(C)n(CCC(=O)N2CCCC(N3CCN(c4cccc(Cl)c4)CC3)C2)n1 (stereo not given),.,1,0,0,-2,-4
CCOc1cc(/C=N/Nc2nc(C)cc(=O)[nH]2)ccc1O,.,0,1,0,0,-2
Cc1ccc(C(CC(=O)O)NC(=O)c2ccc(S(=O)(=O)N3CC(C)OC(C)C3)cc2)cc1 (stereo not given),.,2,-2,0,-3,1
C=C1CCN([C@H](C(=O)NCc2ccc(Cl)cc2)C(C)C)S(=O)(=O)c2ccccc21,21,0,0,0,-1,-3
C/C(=N\NC(=O)c1ccn(C)n1)c1ccc(NC(=O)c2cccc(F)c2)cc1,.,4,0,0,16*,-1
O=C(CNc1ccc(Br)cc1)NC(=O)NC1CCCCC1,.,1,-1,0,-7,-1
CC1CN(c2ccc(C(F)(F)F)cc2[N+](=O)[O-])CCN1S(C)(=O)=O (stereo not given),24,0,0,0,14*,2
SMILES,CHOP inhibitor,CHOP UPR activ,MPTP block,aDG glyco up,NR3A LBD binder,XBP1 UPR activ
Cc1ccn2c(Nc3ccccc3C)c(-c3ccccn3)nc2c1,88*,16,1,1,-5,11
COc1cc(OC)cc(-c2sc3ccc(OC)cc3c2C#CC2(N)CCCCC2)c1,.,3,-2,3,-9,28
Cc1cccc(N2CCN(C(=O)c3cn(C)c(=O)c4c3c3ccccc3n4C)CC2)c1C,40,-2,-5,1,-2,-1
CC(NC(=O)CN1C(=O)NC(Cc2ccccc2)(Cc2ccccc2)C1=O)C12CC3CC(CC(C3)C1)C2 (stereo not given),84*,-1,-1,1,-2,-1
COc1ccc(C)cc1NS(=O)(=O)c1ccc2c(c1)n(C)c(=O)n2C,8,-1,1,0,-2,-5
O=C([C@@H]1CCCN1C1=NS(=O)(=O)c2ccccc21)N1CCN(c2ccccc2)CC1,.,.,0,0,.,.
Cc1ccc(NC(=O)Nc2cccc(F)c2)nc1,.,4,0,0,21*,3
O=C(CCN1CCN(c2ccccc2)CC1)Nc1ccc(OCc2ccccc2)cc1,30,0,27,0,9,-3
O=C(Nc1cccc(-c2cn3ccsc3n2)c1)c1ccccc1,-2,3,1,1,21*,0
O=C(COC(=O)CC1CC2CCC1C2)NC(=O)NCc1ccco1 (stereo not given),82*,-3,14,0,1,0
Cc1ccc(Nc2nnc(SC/C(O)=C(\C#N)c3nc4ccccc4[nH]3)s2)c(C)c1,15,3,7,0,13*,-1
CCOCCn1c(CN(Cc2ccccc2)Cc2ccccc2)nc2c1c(=O)[nH]c(=O)n2C,-12,-1,-2,0,1,2
CCN(CC)CCOc1ccc2c(c1)C(=NO)c1cc(OCCN(CC)CC)ccc1-2,2,-1,1,0,-1,-5
O=C(CSc1n[nH]c(=O)n1-c1ccccc1)N1CCOCC1,.,0,0,0,1,1
CC(C)(C)c1nc2sc3c(c2c(=O)o1)CCCC3,79*,0,-1,0,0,1
O=C(Nc1ccc(NC(=O)c2cccs2)cc1)c1cccs1,.,4,0,0,22*,7
O=C(/C=C\c1ccccc1[N+](=O)[O-])Nc1ccccc1,-22,5,1,0,14*,4
CCOC(=O)/C(=C/C=C1\Sc2cc(C)c(C)cc2N1CC)C(C)=O,94*,.,-3,2,2,.
O=C(CC1Sc2ncnn2C1=O)Nc1ccc(Cl)cc1 (stereo not given),49,2,.,.,-3,-2
Cc1ccc(/C=N/NC(=O)c2c[nH]c3ccccc23)o1,-48,4,0,0,17*,-1

# Compound activity deposited in PubChem BioAssay by several laboratories.
